The values that follow come from ChEMBL document CHEMBL5036367, “The BASHY Platform Enables the Assembly of a Fluorescent Bortezomib-GV1001 Conjugate” (ACS Med Chem Lett, 2022).

Data set [1] concerns HeLa. Put plainly: Cytotoxicity against human HeLa cells assessed as reduction in cell viability incubated for 24 hrs by MTT assay. It counts as functional, cell-based. A general note: Tetrazolium assays rely on reduction of a dye to a coloured formazan, in cell work by metabolically active cells.
In data set [2] the test system is HeLa. Put plainly: Cytotoxicity against oleic acid-induced human HeLa cells assessed as reduction in cell viability incubated for 24 hrs by MTT assay. In kind it is functional, cell-based.
The test system of a further data set is HT-29. Put plainly: Cytotoxicity against human HT-29 cells assessed as reduction in cell viability incubated for 24 hrs by MTT assay. It counts as functional, cell-based. The following applies: HT-29, 24 h.
Data set [3] in a line: Stability of compound in ammonium acetate assessed as half life at pH 7. It counts as physicochemical.
Data set [4] in a line: Drug uptake in lysosomes of human HT-29 cells assessed as accumulation in lipid droplets by LysoTracker Red and Nile red staining based confocal microscopic analysis. It counts as ADME, cell-based. Summed up:
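HT-29 cells were imaged by confocal fluorescence microscopy using the compound's own fluorescence. Co-staining was with LysoTracker Deep Red for lysosomes and Nile Red for lipid droplets. Colocalization was expressed as the Pearson's correlation coefficient.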

As for `CCC1=[N+]2N=C(c3ccccc3)C(=O)O[B-]2([C@H](CC(C)C)NC(=O)[C@@H](Cc2ccccc2)NC(=O)c2cnccn2)Oc2cc(OC)ccc21` (stereo partly specified), the IC50 (as a rule, the concentration that inhibits the measured activity by half) in the data set on HeLa [1] is 134 nM; with HeLa [2] it was > 200 nM; with HT-29 it was 19.5 nM. Also, the half-life (as a rule, the time needed for the level to fall by half in the phase considered) in data set [3] was 13 h. Also, the Drug uptake entry in data set [4] is “Active”.

In the case of `CCC1=[N+]2N=C(c3ccccc3)C(=O)O[B-]2(c2ccccc2)Oc2cc(OC)ccc21` (stereo unspecified), the Drug uptake entry in data set [4] is “Active”.

`COc1ccc2c(c1)O[B-]1([C@H](CC(C)C)NC(=O)[C@@H](Cc3ccccc3)NC(=O)c3cnccn3)OC(=O)C(c3ccccc3)=N[N+]1=C2c1ccccc1` (stereo partly specified): the IC50 in the data set on HT-29 turned out to be 450 nM.

In the case of `CC[C@H](C)[C@H](NC(=O)[C@H](Cc1ccccc1)NC(=O)[C@H](CCCNC(=N)N)NC(=O)[C@H](CC(C)C)NC(=O)[C@H](CCCNC(=N)N)NC(=O)[C@H](CO)NC(=O)[C@@H](NC(=O)[C@H](CC(C)C)NC(=O)[C@H](CC(C)C)NC(=O)[C@H](C)NC(=O)[C@@H]1CCCN1C(=O)[C@H](CCCNC(=N)N)NC(=O)[C@H](C)NC(=O)[C@@H](N)CCC(=O)O)[C@@H](C)O)C(=O)N1CCC[C@H]1C(=O)N[C@@H](CCCCN)C(=O)N[C@H](CSC1CC(=O)N(CCC(=O)NCCOCCOCCOCCOCCC(=O)NCCC(=O)N2Cc3ccccc3-c3c(nnn3CCOCCOCCOCCOc3ccc4c(c3)O[B-]3([C@@H](CC(C)C)NC(=O)[C@@H](Cc5ccccc5)NC(=O)c5cnccn5)OC(=O)C(c5ccccc5)=N[N+]3=C4c3ccccc3)-c3ccccc32)C1=O)C(=O)O` (stereo partly specified), the IC50 with HT-29 worked out at 100 nM. The Drug uptake result in data set [4] was “Not Active”.

As to `CCc1c2c(nc3ccc(O)cc13)-c1cc3c(c(=O)n1C2)COC(=O)[C@]3(O)CC` [7-ETHYL-10-HYDROXYCAMPTOTHECIN], the IC50 is 349 nM in the data set with HeLa [1] and > 1000 nM with HeLa [2].

On to `CC(C)C[C@H](NC(=O)[C@H](Cc1ccccc1)NC(=O)c1cnccn1)B(O)O` [BORTEZOMIB], for which the figures for the 50% inhibitory concentration (IC50) in the data set with HeLa [1], with HeLa [2] and with HT-29 were 20 nM, > 200 nM and 3.2 nM, respectively.

Take `COc1cccc2c1C(=O)c1c(O)c3c(c(O)c1C2=O)C[C@@](O)(C(=O)CO)C[C@@H]3O[C@H]1C[C@H](N)[C@H](O)[C@H](C)O1` [DOXORUBICIN]: the figures for the IC50 in the data set on HeLa [1] and in the data set on HeLa [2] were 90 nM and > 1000 nM, respectively.
